What all share (format): functional
For experiment [1], the target named is Metallo-beta-lactamase type 2 (Bacteroides fragilis) (UniProt P25910). As to the kind of experiment: Beta-lactamase inhibitory activity from […] A-22,695 and minimum protective concentration was reported.
Experiment [2] has as its target Beta-lactamase (Staphylococcus aureus) (UniProt P00807). Description: Beta-lactamase inhibitory activity from Staphylococcus aureus A9606 and minimum protective concentration was reported.
Experiment [3] concerns Escherichia coli. As to the kind of experiment: Minimum inhibitory activity against Escherichia coli A21223. Put shortly: (§1)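 MICs by agar dilution: organisms were inoculated onto drug-containing agar plates with a multipoint replicating device.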
The subject of experiment [4] is Staphylococcus aureus. As to the kind of experiment: Minimum inhibitory activity against Staphylococcus aureus A15091. Put shortly:
as §1

Experiment [5] relates to Staphylococcus aureus. Description: Minimum inhibitory activity against Staphylococcus aureus A9606. The method, boiled down: as §1
Experiment [6] relates to Staphylococcus aureus. Description: Minimum inhibitory activity against Staphylococcus aureus A20309. The method, boiled down: as §1
Experiment [7] has as its target Beta lactamase TEM-1 (Klebsiella pneumoniae) (UniProt Q7B899). As to the kind of experiment: Beta-lactamase inhibitory activity from Klebsiella pneumoniae A20634(TEM) and minimum protective concentration was reported.
Experiment [8] deals with Escherichia coli. Description: Minimum inhibitory activity against Escherichia coli A9675. The method, boiled down: as §1
For experiment [9], the species on record is Mus musculus. As to the kind of experiment: Beta-lactamase inhibitory activity against Staphylococcus aureus A15091 using oral mouse protection test in mice. The conditions noted are these: read-out: PD50. The method, boiled down: (§2)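 Challenge organisms suspended in mucin (2 or 4%) and injected ip into 18-24 g Swiss-Webster (ICR strain) mice. Oral treatment given at 0 and 2 h postchallenge. Observation ran 5 days, and PD50 was calculated by the Spearman-Karber method.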

Experiment [10] is filed under the species Mus musculus. As to the kind of experiment: Beta-lactamase inhibitory activity against Staphylococcus aureus A20379 using oral mouse protection test in mice. The conditions noted are these: read-out: PD50. The method, boiled down: as §2
The species named for experiment [11] is Mus musculus. Description: Beta-lactamase inhibitory activity against Staphylococcus aureus A9606 using oral mouse protection test in mice. The note with it: for ED50: Mus musculus, po, read-out: PD50. Put shortly:
as §2

For experiment [12], the species on record is Mus musculus. As to the kind of experiment: Beta-lactamase inhibitory activity against Escherichia coli A21223 using oral mouse protection test in mice. The conditions noted are these: read-out: PD50. Put shortly: as §2

Converted amounts (≈) assume the structure as drawn.

Sequence of Beta-lactamase (Staphylococcus aureus) (P00807 whole entry): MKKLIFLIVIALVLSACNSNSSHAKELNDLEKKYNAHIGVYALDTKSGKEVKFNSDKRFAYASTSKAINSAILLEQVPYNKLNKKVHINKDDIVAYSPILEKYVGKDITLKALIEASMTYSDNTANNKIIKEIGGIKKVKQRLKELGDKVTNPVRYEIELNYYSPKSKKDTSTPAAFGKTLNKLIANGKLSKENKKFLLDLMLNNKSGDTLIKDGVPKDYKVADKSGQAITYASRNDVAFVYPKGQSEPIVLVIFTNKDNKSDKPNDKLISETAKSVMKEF
Sequence of Beta lactamase TEM-1 (Klebsiella pneumoniae) (Q7B899 as listed by the source): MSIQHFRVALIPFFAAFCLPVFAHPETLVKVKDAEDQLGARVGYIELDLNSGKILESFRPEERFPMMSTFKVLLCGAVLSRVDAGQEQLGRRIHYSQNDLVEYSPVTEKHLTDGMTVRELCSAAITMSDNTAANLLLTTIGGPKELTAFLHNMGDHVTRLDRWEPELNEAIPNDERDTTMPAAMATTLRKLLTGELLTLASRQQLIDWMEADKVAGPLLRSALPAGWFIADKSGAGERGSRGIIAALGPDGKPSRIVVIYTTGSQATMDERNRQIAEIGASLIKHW
Sequence of Metallo-beta-lactamase type 2 (Bacteroides fragilis) (P25910 whole entry): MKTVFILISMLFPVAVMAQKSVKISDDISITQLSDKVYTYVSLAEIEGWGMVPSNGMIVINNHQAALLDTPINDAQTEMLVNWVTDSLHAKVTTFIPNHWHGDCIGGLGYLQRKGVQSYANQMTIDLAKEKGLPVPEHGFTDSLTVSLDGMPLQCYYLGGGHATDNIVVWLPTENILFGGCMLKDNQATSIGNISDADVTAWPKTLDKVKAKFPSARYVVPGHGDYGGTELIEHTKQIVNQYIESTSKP

Regarding `O=C(O)[C@H]1/C(=C/CO)O[C@@H]2CC(=O)N21` [CLAVULANIC ACID], the MPC worked out at 6.3 µg/mL in [1], 0.4 µg/mL in experiment [2] and 0.1 µg/mL in [7]. The MIC in the experiment with Escherichia coli [3], against Staphylococcus aureus [4], in the experiment with Staphylococcus aureus [5], with Staphylococcus aureus [6] and against Escherichia coli [8] was 32 µg/mL (≈ 161 µM) in each case.

For `CC1(C)S[C@@H]2[C@H](NC(=O)[C@H](N)c3ccc(O)cc3)C(=O)N2[C@H]1C(=O)O.C[C@]1(CCl)[C@H](C(=O)[O-])N2C(=O)C[C@H]2S1(=O)=O.[K+]` [AMOXACILLIN +BL-P2013], the ED50 worked out at 72 mg/kg in the experiment filed under Mus musculus [9], 34 mg/kg in the experiment filed under Mus musculus [10], 24 mg/kg in the experiment filed under Mus musculus [11] and 16 mg/kg in the experiment filed under Mus musculus [12]. For the same compound, the minimum inhibitory concentration (MIC) (as a rule, the smallest concentration in the dilution series that meets the test's criterion for growth inhibition) is 2 µg/mL in the experiment with Escherichia coli [3]; 1 µg/mL against Staphylococcus aureus [4]; 1 µg/mL against Staphylococcus aureus [5]; 2 µg/mL with Staphylococcus aureus [6]; 2 µg/mL with Escherichia coli [8].

Consider `COc1cccc(OC)c1C(=O)N[C@@H]1C(=O)N2[C@@H](C(=O)O)C(C)(C)S(=O)(=O)[C@H]12`, for which the MPC in experiment [2] was over 100 µg/mL; in [7], 125 µg/mL.

For `C[C@]1(CCl)[C@H](C(=O)[O-])N2C(=O)C[C@H]2S1(=O)=O.[K+]` [BL-P2013], the ED50 in the experiment filed under Mus musculus [9], in the experiment listed under Mus musculus [10], in the experiment listed under Mus musculus [11] and in the experiment listed under Mus musculus [12] was over 200 mg/kg in each case. Moreover, the MPC came to 12.5 µg/mL in experiment [1], 3.1 µg/mL in experiment [2] and 3.1 µg/mL in experiment [7]. Further, the MIC in the experiment with Escherichia coli [3] is over 125 µg/mL; in the experiment with Staphylococcus aureus [4], 125 µg/mL; with Staphylococcus aureus [5], 125 µg/mL; with Staphylococcus aureus [6] it was 125 µg/mL; against Escherichia coli [8] it was over 125 µg/mL.

`CC1(C)C(C(=O)O)N2C(=O)C(Cl)C2S1(=O)=O` (stereo not drawn): the MPC is over 100 µg/mL in experiment [2] and 25 µg/mL in experiment [7].

With `CC1(C)S[C@@H]2[C@H](NC(=O)[C@H](N)c3ccc(O)cc3)C(=O)N2[C@H]1C(=O)O.CC1(C)[C@H](C(=O)O)N2C(=O)C[C@H]2S1(=O)=O`, the ED50 in the experiment filed under Mus musculus [9] turned out to be 160 mg/kg; in the experiment filed under Mus musculus [10] it was 21 mg/kg; in the experiment filed under Mus musculus [11] it was 15 mg/kg; in the experiment listed under Mus musculus [12], 46 mg/kg. For the same compound, the minimal inhibitory concentration (MIC) in the experiment with Escherichia coli [3] worked out at 4 µg/mL; against Staphylococcus aureus [4], 2 µg/mL; in the experiment with Staphylococcus aureus [5], 2 µg/mL; against Staphylococcus aureus [6], 4 µg/mL; against Escherichia coli [8], 4 µg/mL.

`CC1(C)S[C@@H]2[C@H](NC(=O)[C@H](N)c3ccc(O)cc3)C(=O)N2[C@H]1C(=O)O` [AMOXICILLIN]: the ED50 is over 800 mg/kg in the experiment listed under Mus musculus [9], over 200 mg/kg in the experiment listed under Mus musculus [10], over 800 mg/kg in the experiment filed under Mus musculus [11] and over 200 mg/kg in the experiment listed under Mus musculus [12]. In addition, the MIC in the experiment with Escherichia coli [3] is 125 µg/mL (≈ 342 µM); with Staphylococcus aureus [4], over 125 µg/mL; in the experiment with Staphylococcus aureus [5], over 125 µg/mL; against Staphylococcus aureus [6], 125 µg/mL (≈ 342 µM); in the experiment on Escherichia coli [8], 63 µg/mL (≈ 172 µM).

Consider `CC1(C)S[C@@H]2[C@H](NC(=O)[C@H](N)c3ccc(O)cc3)C(=O)N2[C@H]1C(=O)O.O=C(O)[C@H]1/C(=C/CO)O[C@@H]2CC(=O)N21`, for which the MIC in the experiment on Escherichia coli [3] turned out to be 8 µg/mL; against Staphylococcus aureus [4], 2 µg/mL; against Staphylococcus aureus [5], 2 µg/mL; with Staphylococcus aureus [6] it was 2 µg/mL; in the experiment on Escherichia coli [8], 2 µg/mL.

As for `CC1(C)[C@H](C(=O)O)N2C(=O)C[C@H]2S1(=O)=O` [SULBACTAM], the ED50 in the experiment filed under Mus musculus [9], in the experiment listed under Mus musculus [10] and in the experiment listed under Mus musculus [12] was over 200 mg/kg each time. Also, the results for the MPC in [1], in [2] and in experiment [7] were 12.5 µg/mL, 12.5 µg/mL and 1.6 µg/mL, respectively. For the same compound, the minimum inhibitory concentration (MIC) was over 125 µg/mL in the experiment with Escherichia coli [3]; over 125 µg/mL with Staphylococcus aureus [4]; over 125 µg/mL in the experiment with Staphylococcus aureus [5]; over 125 µg/mL in the experiment with Staphylococcus aureus [6]; 125 µg/mL (≈ 536 µM) in the experiment with Escherichia coli [8]. For the same compound, in the experiment filed under Mus musculus [11], the PD50 is over 200 mg/kg.

Source of the values: ChEMBL document CHEMBL1121772, “Synthesis and beta-lactamase inhibitory properties of 2 beta-(chloromethyl)-2 alpha-methylpenam-3 alpha-carboxylic acid 1,1-dioxide” (1981).
